We go through nine molecules from ChEMBL document CHEMBL4028889 (2017).

Activity calls are given as the source filed them. The calls are words filed in the database; no cut-off is given here. Bounds are passed on as bounds.

In assay [1] the test system is PC-12. Put plainly: Neuroprotective activity against etoposide-induced apoptosis in rat PC12 cells assessed as cell viability at 0.3 uM pretreated for 4 hrs followed by etoposide challenge measured after 48 hrs by PrestoBlue assay relative to control. It is filed as functional. Particulars: read-out: Activity. The essentials:
(§1)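 PC12 cells were plated at 50000/well on collagen-coated plates and left overnight. They were pretreated 4 h with compound, then given 15 μg/mL etoposide. Viability was read at 48 h by PrestoBlue (ex 560/em 590 nm). n = 3, mean ± SEM, as % viability.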

Assay [2] concerns PC-12. Put plainly: Induction of autophagy in rat PC12 cells after 48 hrs by MDC staining-based flow cytometric method. In kind it is functional, cell-based. The essentials:
(§2)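 PC12 cells were treated for 48 h and then stained with 0.5 mM monodansylcadaverine for 30 min at 37 °C. Trypsinized cells were pooled with floating cells and resuspended in PBS/1% FBS. 10000 cells were read by flow cytometry in the FITC channel after gating out debris. MDC staining is expressed relative to vehicle.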

The test system of assay [3] is PC-12. Put plainly: Neuroprotective activity against etoposide-induced apoptosis in rat PC12 cells assessed as increase in cell viability at 0.1 uM pretreated for 4 hrs followed by etoposide challenge measured after 48 hrs by PrestoBlue assay relative to control. It is filed as functional, cell-based. An outline of the steps: as §1
Assay [4] is described as follows: Neuroprotective activity against etoposide-induced apoptosis in human IMR90-c4 cells assessed as increase in cell viability at 3 uM pretreated for 4 hrs followed by etoposide challenge measured after 36 hrs by PrestoBlue assay relative to control. In kind it is functional. The essentials:
(§3)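 IMR90-c4 iPSC-derived neurons were plated at 16000 cells/well on poly-D-lysine/laminin and matured. They were pretreated 4 h with compound, then given 15 μg/mL etoposide. Viability was read at 36 h by PrestoBlue fluorescence (ex 560/em 590 nm).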

The subject of assay [5] is PC-12. Put plainly: Induction of autophagy in rat PC12 cells at 3 uM after 48 hrs by MDC staining-based flow cytometric method relative to control. In kind it is functional. The essentials:
as §2

The test system of assay [6] is PC-12. The assay can be described thus: Neuroprotective activity against etoposide-induced apoptosis in rat PC12 cells assessed as increase in Bcl2/Bax ratio at 3 uM pretreated for 4 hrs followed by etoposide challenge measured after 48 hrs by Western blot method. In kind it is functional, cell-based. An outline of the steps:
(§4)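 PC12 cells were pretreated 4 h with compound before etoposide and lysed after 24 or 48 h. 50 μg protein was run on 10% SDS gel and blotted. Probes were Bcl-2 (1:1000), Bax (1:500) and actin, with HRP chemiluminescence and densitometric Bcl-2/Bax ratio. n = 2, mean ± SEM.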

Assay [7] deals with PC-12. The assay can be described thus: Neuroprotective activity against etoposide-induced apoptosis in rat PC12 cells assessed as cell viability at 3 uM pretreated for 4 hrs followed by etoposide challenge measured after 48 hrs by PrestoBlue assay (reference value: 52.13 +/- 1.13%). In kind it is functional. Conditions: read-out: Activity. An outline of the steps:
as §1

Assay [8] has as its system PC-12. Put plainly: Neuroprotective activity against H2O2-induced apoptosis in rat PC12 cells assessed as increase in cell viability at 1 to 30 uM after 4 hrs by PrestoBlue assay. It is filed as functional, cell-based. The essentials: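 PC12 cells were exposed to 400 μM H2O2 with compounds at 1–30 μM. Viability was measured after 4 h with PrestoBlue.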
The subject of assay [9] is PC-12. Put plainly: Induction of autophagy in rat PC12 cells at 10 uM after 48 hrs by MDC staining-based flow cytometric method relative to control. It is filed as functional. The essentials: as §2
On the technique in general: Flow cytometry measures light scatter and fluorescence of single cells or particles in a stream.

The subject of assay [10] is PC-12. Put plainly: Induction of autophagy in rat PC12 cells assessed as increase in beclin 1 expression at 10 uM after 24 hrs by Western blot method relative to control. It is filed as functional. An outline of the steps:
(§5)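 PC12 lysates were taken after 24 h of compound treatment. 50 μg protein was run on 10% SDS gel and transferred to nitrocellulose. Blots were blocked in 5% BSA, probed overnight at 4 °C with beclin 1 (1:2000) and actin (1:5000), then HRP secondary. Chemiluminescence was quantified by densitometry.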
On the technique in general: Immunoblotting shows a protein as a band on a membrane.

In assay [11] the test system is PC-12. Put plainly: Neuroprotective activity against etoposide-induced apoptosis in rat PC12 cells assessed as increase in Bcl2/Bax ratio at 3 uM pretreated for 4 hrs followed by etoposide challenge measured after 24 hrs by Western blot method. It is filed as functional. An outline of the steps:
as §4

Assay [12] deals with Glutamate [NMDA] receptor (Homo sapiens) (UniProt Q05586+Q12879+Q13224+O15399+O60391+Q14957+Q8TCU5). Put plainly: Antagonist activity at NMDA receptor in human IMR90-c4 cells assessed as decrease in NMDA-mediated reduction in cell viability at 0.1 to 30 uM by PrestoBlue assay. In kind it is cell-based. The essentials:
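Neurons differentiated from IMR90-c4 iPSCs over roughly 21 days, then challenged with 500 μM NMDA. Viability was read with PrestoBlue. n = 1 with 4 technical replicates; % viability given as mean ± SEM.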

Assay [13] has as its system PC-12. The assay can be described thus: Induction of autophagy in rat PC12 cells assessed as increase in beclin 1 expression at 3 uM after 24 hrs by Western blot method relative to control. In kind it is functional. An outline of the steps: as §5
The test system of assay [14] is PC-12. Put plainly: Induction of autophagy in rat PC12 cells assessed as increase in beclin 1 expression after 24 hrs by Western blot method. It is filed as functional, cell-based. An outline of the steps:
as §5

The subject of assay [15] is IMR90-c4. Put plainly: Neuroprotective activity against etoposide-induced apoptosis in human IMR90-c4 cells assessed as increase in cell viability at 3 to 30 uM pretreated for 4 hrs followed by etoposide challenge measured after 36 hrs by PrestoBlue assay. It is filed as functional, cell-based. The essentials: as §3
The subject of assay [16] is PC-12. Put plainly: Neuroprotective activity against etoposide-induced apoptosis in rat PC12 cells assessed as cell viability at 0.1 uM pretreated for 4 hrs followed by etoposide challenge measured after 48 hrs by PrestoBlue assay relative to control. It is filed as functional. Conditions: read-out: Activity. An outline of the steps:
as §1

The subject of assay [17] is PC-12. Put plainly: Neuroprotective activity in rat PC12 cells assessed as decrease in H2O2-induced reactive oxygen species generation at 10 uM by CellROX/DAPI-blue staining-based fluorescence microscopic method. It is filed as functional, cell-based. An outline of the steps:
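PC12 cells were grown in RPMI with 10% horse serum and 5% FBS on collagen-coated plates. ROS was induced with H2O2 and cells exposed to compound. Staining used CellROX green plus DAPI, imaged by fluorescence microscopy at 40×.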

In the case of `CCOC(=O)Nc1ccc(NCc2ccc(SC(F)(F)F)cc2)nc1N`, the viability at 0.3 µM in [1] came to 93%. Also, the Activity result is “Dose-dependent effect” in [2] and 71% in assay [4]. Besides, the outcome in assay [3] was Active. The “fold change (FC)” value in [5] is reported as 8. Besides, the outcome in assay [6] was inactive.

Take `CCOC(=O)Nc1ccc(NCCc2ccc(F)cc2)nc1N`: in [7], the viability at 3 µM amounted to 59.3%.

On to `CCOC(=O)Nc1ccc(NCc2ccc(C)cc2)nc1N`, for which, in assay [7], the viability at 3 µM was found to be 136%.

For `CCOC(=O)Nc1ccc(NCc2ccc(C)cc2)nc1`, the viability at 3 µM in assay [7] was determined as 64.3%.

For `CCOC(=O)Nc1ccc(NCc2ccccc2)nc1`, in assay [7], the viability at 3 µM was 67.5%.

Take `CCOC(=O)Nc1ccc(NCc2ccc(Cl)cc2)nc1N`: the outcome in [8], in [11] and in [6] was inactive. The “fold change (FC)” value is listed as above 12 in assay [9] and above 5 in assay [5]. The results for the Activity in assay [10], in [2] and in assay [13] were 104%, “Dose-dependent effect” and -20%, respectively. The viability at 3 µM in assay [7] was 64.3%. In addition, the inhibition entry in assay [12] is “inactive”.

Take `CCOC(=O)Nc1ccc(NCc2ccc(OC(F)(F)F)cc2)nc1N`: the Activity entry in [14] and in assay [2] was “Dose-dependent effect” each time. Moreover, in assay [7], the viability at 3 µM is 80.6%. Moreover, the result in [15] was Active. The viability at 0.1 µM in [16] is 77%. For the same molecule, in [6], the outcome was inactive.

With `CCOC(=O)Nc1ccc(NCc2ccccc2C(F)(F)F)nc1N`, in assay [7], the viability at 3 µM was 82.8%.

In the case of `C=CCOC(=O)Nc1ccc(NCc2ccc(F)cc2)nc1N`, the outcome in assay [8], in assay [17] and in assay [6] was inactive. For the same molecule, the viability at 3 µM in assay [7] was 84.9%. In assay [11], the Activity came to 150%. Moreover, the inhibition result in assay [12] is “inactive”. Besides, the “fold change (FC)” value in assay [5] came out at 2.
